The list is not random: actives were taken first. Their share in the collection is about 1.3%.
S1P4 agonist: human S1P4 receptor agonism; hit rate 0.35% among 220,000; S1P4-expressing cell line, agonist reporter assay; O95977; activation, % at 4.98 µM; in the data active = activation above about 11%;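 also: 0% = DMSO vehicle and 100% = reference agonist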
Target sequence (O95977 whole entry, looked up): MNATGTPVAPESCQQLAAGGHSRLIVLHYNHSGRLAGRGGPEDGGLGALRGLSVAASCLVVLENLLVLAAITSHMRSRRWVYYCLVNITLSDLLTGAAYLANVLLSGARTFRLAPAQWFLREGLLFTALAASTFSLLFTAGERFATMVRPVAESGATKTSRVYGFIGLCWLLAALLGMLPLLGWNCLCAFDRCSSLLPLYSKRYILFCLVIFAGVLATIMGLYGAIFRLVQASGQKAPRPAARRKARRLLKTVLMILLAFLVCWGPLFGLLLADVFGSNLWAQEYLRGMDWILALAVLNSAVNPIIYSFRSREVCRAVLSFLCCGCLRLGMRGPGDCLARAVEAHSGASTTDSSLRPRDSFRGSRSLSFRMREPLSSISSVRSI
Dynein cargo inh: blocks dynein driven cargo transport along microtubules; hit rate 0.47% among 220,000; z-score, hits read low; 3617.4 mouse cells, GR-EGFP nuclear translocation imaging; test concentration mostly 20 µM; stimulated with dexamethasone, 1 µM; active compounds read low; AID 1381;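 active = plate z-score of nuclear minus cytoplasmic receptor signal below a set negative limit, without overly bright fluorescence or cell loss, cut at about -3.5 in these data, passing the limit was not always enough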;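 also: z-score of nuclear minus cytoplasmic ring GR-EGFP intensity difference per well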
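Medium: Induction medium lacking tetracycline, stripped serum | Probe or stimulus: 1.0 µM final dexamethasone stimulus | Schedule: 48 h induction, then 1 h compound, then 30 min agonist, 37 °C | Signal: Automated 10x imaging of fixed Hoechst-stained cells | Evaluation: Per-cell GR-EGFP intensity, nucleus versus surrounding cytoplasmic ring, well-averaged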
S1P3 antag: antagonists of human S1P3 receptor | Q99500 | CHO S1P3 NFAT-BLA reporter, FRET fluorescence, antagonist mode | inhibition, % at 4.98 µM | hit rate 0.27% among 170,000;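 active = inhibition above the plate cutoff, the mean inhibition of test wells on that plate plus 3 SD, cut at about 28% in these data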;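 also: cells challenged with S1P at its EC80 of 0.8 µM; blue over green emission ratio from cleaved BLA substrate after 4 h stimulation; 0% = S1P-stimulated wells and 100% = unstimulated DMSO-only wells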
Target sequence (Q99500 whole entry, looked up): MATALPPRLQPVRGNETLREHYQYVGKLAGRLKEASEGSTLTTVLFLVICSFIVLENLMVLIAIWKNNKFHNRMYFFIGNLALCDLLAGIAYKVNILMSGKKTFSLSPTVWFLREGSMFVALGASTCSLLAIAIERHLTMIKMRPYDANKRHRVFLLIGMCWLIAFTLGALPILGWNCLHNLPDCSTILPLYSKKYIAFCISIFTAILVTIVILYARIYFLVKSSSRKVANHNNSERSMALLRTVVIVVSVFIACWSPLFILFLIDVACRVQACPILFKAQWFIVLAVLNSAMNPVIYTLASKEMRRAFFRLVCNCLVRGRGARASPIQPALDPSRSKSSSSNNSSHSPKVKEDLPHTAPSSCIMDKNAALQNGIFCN
Biofilm kill mix: mixture kills Candida albicans biofilm cells | AID 1242 | hit rate 0.02% among 120,000 | C. albicans biofilm persisters + clotrimazole, fluorescence viability; primary screen in compound mixtures of four per well | inhibition, % at 7.6 µM;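 active = inhibition above 30.3% in the primary screen of four-compound pools, then above 30% when the compound was retested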;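 also: compounds exposed to preformed 24 h biofilms for 48 h; 0% = untreated biofilm control and 100% = clotrimazole plus chlorhexidine kill blank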
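Assay system: C. albicans biofilms / Medium: RPMI/MOPS medium, pH 7.0 / Schedule: biofilm formation 24 h, compound exposure 48 h, 37 °C / Measured by: Alamar Blue fluorescence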
TbHK1 inh: T. brucei hexokinase 1 inhibition; recombinant TbHK1, G6PDH-coupled NADH A340; AID 1430; hit rate 0.11% among 220,000; inhibition, % at 10 µM;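 active = inhibition of 50% or more in the single-dose primary screen; inactive = inhibition below 50%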
S1P4 antag: antagonists of human S1P4 receptor. O95977. S1P4-expressing cells, antagonist mode, reporter read-out. inhibition, % at 4.98 µM. hit rate 0.26% among 220,000. AID 1510; in the data active = inhibition above about 29%;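 also: 0% = wells stimulated with agonist and 100% = vehicle wells without agonist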
S1P4 agonist cf: confirmation of human S1P4 receptor agonists; activation, % at 4.98 µM; shares compounds with S1P4 agonist; S1P4 agonist cell-based reporter assay; hit rate 7% among 740; in the data active = activation above about 12%;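 also: 0% = vehicle and 100% = full reference agonist response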
S1P1 ag: human S1P1 agonism as S1P4 agonist counter-screen | activation, % at 4.98 µM | S1P1 agonist cell-based assay, activation | AID 1563 | hit rate 4% among 740 | shares compounds with S1P4 agonist; in the data active = activation above about 21%;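 also: 0% = vehicle wells and 100% = reference agonist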
An asterisk follows results filed as active; nt = no result shown; ! = not confirmed by another sample.

SMILES | S1P4 agonist | Dynein cargo inh | S1P3 antag | Biofilm kill mix | TbHK1 inh | S1P4 antag | S1P4 agonist cf | S1P1 ag
Cc1ccccc1-n1c(=O)[nH]c(=O)c2c(N)c(C(=O)c3ccc(Cl)cc3)sc21 | 83* | -0.087 | -4 | 17 | -1 | -2 | -2 | -7
O=S(=O)(CC(O)COc1ccccc1Cl)c1ccccc1 (stereo not given) | 1 | -0.013 | nt | nt | 13 | 13 | nt | nt
COc1ccc(NC(=O)C2CC(c3cc(OC)c(OC)c(OC)c3)=NO2)cc1OC (stereo not given) | 0 | -0.044 | -26 | nt | 3 | -9 | nt | nt
O=C(NCC1CCCN(Cc2ccccc2F)C1)c1cccc(C(F)(F)F)c1 (stereo not given) | -1 | 1.4 | 0 | 17 | -1 | -4 | nt | nt
Cn1c(O)c(C=Nc2ccc(N3CCOCC3)cc2)c(=O)n(C)c1=S | 30* | 1.5 | -18 | 5 | -1 | 12 | -2 | -1
O=C(COC(=O)c1ccccn1)NCc1ccccc1Cl | 27* | 1.1 | -11 | -3 | -2 | -8 | -1 | 2
O=C(O)CCC(=O)Nc1ccccc1C(=O)N1CCN(c2ccc(Cl)cc2)CC1 | 122* | 0.15 | 2 | 6 | -4 | 6 | -2 | 0
COC(=O)c1ccc2c(c1)C(C)(C)C(/C=C/c1ccc(OC)c(OC)c1OC)=[N+]2C | 1 | -3 | nt | nt | 2 | 6 | nt | nt
CN1CCc2c(sc(/N=C/c3cc(C(C)(C)C)ccc3O)c2C#N)C1 | 2 | 2.7 | -4 | 22 | -21 | -1 | nt | nt
CC(=O)c1ccc(Oc2ccc(C(=O)c3ccc(C)c(C)c3)cc2[N+](=O)[O-])cc1 | 14* | 3 | -9 | 7 | 2 | 11 | -2 | -3
Clc1ccc(N2N=C(c3cccs3)CC2c2ccco2)cc1 (stereo not given) | 14* | 0.67 | nt | nt | -5 | -4 | 19* | 55*
CC(C)n1c(=N)c(C(=O)NCCc2ccccc2)cc2c(=O)n3ccccc3nc21 | 18* | -0.017 | -18 | nt | -8 | -14 | 14* | 36*
Cc1cccc(NC(=O)CN2C(=O)N/C(=C/c3cc(C)n(C(C)C)c3C)C2=O)c1 | -3 | -0.37 | nt | nt | -21 | 6 | nt | nt
CCN(CC)S(=O)(=O)c1cc(C)ccc1NC(=S)Nc1cccnc1 | 2 | -0.23 | 12 | 16 | -1 | -11 | nt | nt
CC(C)(O)C#Cc1ccc(CN2CCN(CCc3ccccc3)C(CCO)C2)s1 (stereo not given) | -1 | -0.24 | -17 | 25 | 6 | 13 | nt | nt
c1ccc(N2N=C(c3cccs3)CC2c2ccco2)cc1 (stereo not given) | 9 | -0.79 | nt | nt | 0 | -1 | nt | nt
Cn1c(=O)oc2cc(S(=O)(=O)N3CCC(C(=O)NCCc4ccccc4)CC3)ccc21 | 14* | 0.0052 | 10 | 17 | -2 | -6 | -2 | -7
C=CCN1C(=O)/C(=c2\sc3nc(=O)c(Cc4ccccc4)nn3c2=O)c2ccccc21 | 27* | -0.85 | -4 | 18 | -18 | -7 | -1 | 1
CC(C)c1nc(SCC(=O)c2c[nH]c3ccccc23)n[nH]1 | -2 | 0.43 | -9 | 0 | -15 | -4 | nt | nt
c1ccc2c(N3CCCCC3)nc(N3CCOCC3)nc2c1 | 1 | 2.1 | 11 | 8 | -6 | -3 | nt | nt
Cc1nc(Sc2nnnn2C)c2c3c(sc2n1)CCC3 | 11* | 0.42 | 14 | nt | 3 | -8 | -5 | -17
O=S(=O)(c1ccc(F)cc1)N1CCCN(c2nccc(C(F)(F)F)n2)CC1 | 0 | -1 | 21 | 19 | -9 | -3 | nt | nt
C/C(=N/NC(=O)CNC(=O)Cc1ccccc1)c1ccc(Cl)cc1 | -1 | 0.14 | -11 | 5 | 0 | 7 | nt | nt
O=C1C(=O)N(c2ccc(O)cc2)C(c2ccccc2[N+](=O)[O-])/C1=C(\O)c1ccccc1 (stereo not given) | 1 | -0.11 | -24 | 21 | -31 | -2 | nt | nt
Cc1ccccc1OCC(=O)Nc1nc2ccccc2[nH]1 | 21* | 1.9 | 5 | 10 | -5 | 24 | -1 | 4
SMILES | S1P4 agonist | Dynein cargo inh | S1P3 antag | Biofilm kill mix | TbHK1 inh | S1P4 antag | S1P4 agonist cf | S1P1 ag
CC(C)n1cc(CN2CCN(CCc3ccccc3)C(CCO)C2)cn1 (stereo not given) | 14* | 1.4 | 2 | -2 | -8 | 1 | -2 | -4
CCC(=O)NC(=S)Nc1ccccc1C(=O)NC1CCCCC1 | 2 | 0.24 | 2 | 18 | 25 | -13 | nt | nt
CC(C)(CC(=O)O)CC(=O)NCc1c(Cl)cccc1Oc1ccccc1 | 0 | 0.81 | -4 | 12 | -6 | -4 | nt | nt
CCc1ccc(OC2=NS(=O)(=O)c3ccccc32)cc1 | 14* | -0.25 | -13 | 17 | -1 | -8 | -2 | -6
O=C(Nc1ccc(Cl)cn1)c1ccc([N+](=O)[O-])o1 | 49* | -1.9 | -20 | -5 | -25 | 25 | -4 | -17
CSc1ccc(NC(=O)Nc2cccn(Cc3ccccc3)c2=O)cc1 | 33* | -0.38 | 11 | 9 | 2 | -24 | -1 | 6
CCCNC(=O)Cn1nc([N+](=O)[O-])c([N+](=O)[O-])c1C | 14* | -0.54 | 0 | 13 | 15 | -12 | -2 | 4
O=C(COC(=O)c1ccc(Br)cc1)NCc1ccccc1 | 15* | -0.57 | -13 | 20 | 1 | -15 | -1 | 7
CN(Cc1ccccc1)S(=O)(=O)c1ccc(N2CCOCC2)nc1 | 2 | -0.8 | 4 | 26 | -13 | -9 | nt | nt
COc1ccc(CCNC(=O)COC(=O)C23CC4CC(CC(C4)C2)C3)cc1 | 11* | 0.63 | -3 | 10 | 0 | -3 | 0 | -5
Cn1c(=O)[nH]c(=O)c2c1nc(N1CCCC1)n2CC(O)COc1ccccc1 (stereo not given) | -1 | 0.33 | -13 | nt | -1 | -5 | nt | nt
Cn1c(CSc2ncccn2)nnc1SCC(=O)N1CCCC1 | 1 | 0.25 | -1 | 26 | 4 | -8 | nt | nt
O=C(Cc1cccs1)Nc1ccccc1C(=O)O | 117* | 0.77 | -22 | nt | 34 | -11 | -2 | 5
N#Cc1c(-n2cccc2C=O)sc2c1CCCC2 | 19* | 1.4 | -12 | 18 | 6 | -12 | 14* | -4
CCC(C)NC(=O)c1cnc2n(c1=O)CCS2 (stereo not given) | 25* | -0.66 | -12 | nt | -3 | -6 | -2 | 4
CCCc1ccc(OCC(=O)Nc2cc(S(=O)(=O)CC)ccc2O)cc1 | 12* | -0.78 | 2 | 25 | 1 | -20 | -1 | 2
CCOC(=O)c1ccc(NC(=S)Nc2ccc3[nH]c(=O)[nH]c3c2)cc1 | 1 | -0.14 | -7 | 1 | -14 | 17 | nt | nt
O=C(c1ccc(N2CCCCC2)c([N+](=O)[O-])c1)N1CCOCC1 | -1 | -0.27 | nt | nt | -2 | 13 | nt | nt

Screens from PubChem.
